Drawing on ChEMBL document CHEMBL1687913, “Structure-activity relationship, conformational and biological studies of temporin L analogues” (J Med Chem, 2011), this text covers MIC and hemolysis for three compounds.

Converted amounts (≈) assume the structure as drawn. Where a SMILES comes first, the peptide text is derived from it.

The subject of series [1] is Acinetobacter baumannii. In words: Antibacterial activity against Acinetobacter baumannii ATCC 19606 after 18 to 20 hrs by microbroth dilution method. Type of series: functional. Put shortly: (§1)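 CLSI microbroth dilution, adapted. Mid-log bacteria, 2 × 10^6 CFU/mL in Mueller-Hinton broth, mixed 1:1 with MH broth holding peptide in serial 2-fold dilutions in 20% ethanol (0.75-48 μM). Incubated 18-20 h at 37 °C; growth read as A600. MIC is the lowest concentration giving 100% growth inhibition.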

In series [2] the test system is Acinetobacter junii. In words: Antibacterial activity against […] Acinetobacter junii RT-4 after 18 to 20 hrs by microbroth dilution method. Type of series: functional. In short, it runs like this:
as §1

Series [3] has as its system Enterococcus faecalis. Put plainly: Antibacterial activity against Enterococcus faecalis ATCC 29212 after 18 to 20 hrs by microbroth dilution method. Format: functional. In short, it runs like this: as §1
In general terms: Broth dilution looks for growth in wells or tubes with falling amounts of substance.

For series [4], the system named is Escherichia coli. Put plainly: Antibacterial activity against Escherichia coli ATCC 25922 after 18 to 20 hrs by microbroth dilution method. Type of series: functional. Put shortly: as §1
The subject of series [5] is Escherichia coli. Put plainly: Antibacterial activity against Escherichia coli D21 after 18 to 20 hrs by microbroth dilution method. Type of series: functional. In short, it runs like this:
as §1

The subject of series [6] is Pseudomonas syringae. Put plainly: Antibacterial activity against Pseudomonas syringae pv tobaci after 18 to 20 hrs by microbroth dilution method. Type of series: functional. Put shortly: as §1
The test system of series [7] is Pseudomonas aeruginosa. Put plainly: Antibacterial activity against Pseudomonas aeruginosa ATCC 15692 after 18 to 20 hrs by microbroth dilution method. Type of series: functional. Put shortly:
as §1

Series [8] deals with Pseudomonas aeruginosa. In words: Antibacterial activity against Pseudomonas aeruginosa ATCC 27853 after 18 to 20 hrs by microbroth dilution method. Type of series: functional. In short, it runs like this: as §1
Series [9] deals with Yersinia pseudotuberculosis. In words: Antibacterial activity against Yersinia pseudotuberculosis YPIII after 18 to 20 hrs by microbroth dilution method. Type of series: functional. Put shortly: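 Broth microdilution adapted from CLSI. Mid-log bacteria at 2 × 10^6 CFU/mL in Mueller-Hinton broth were mixed 1:1 with MH broth containing peptide in serial 2-fold dilutions (peptide in 20% ethanol), 0.75-48 μM. Plates were incubated 18-20 h at 37 °C and growth was read as A600. MIC is the concentration giving 100% growth inhibition.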

Series [10] has as its system Priestia megaterium. Put plainly: Antibacterial activity against Bacillus megaterium Bm11 after 18 to 20 hrs by microbroth dilution method. Type of series: functional. In short, it runs like this:
as §1

Series [11] relates to Staphylococcus aureus. In words: Antibacterial activity against Staphylococcus aureus ATCC 25923 after 18 to 20 hrs by microbroth dilution method. Format: functional. In short, it runs like this: as §1
The subject of series [12] is Staphylococcus aureus. Put plainly: Antibacterial activity against Staphylococcus aureus Cowan I after 18 to 20 hrs by microbroth dilution method. Type of series: functional. Put shortly:
as §1

The test system of series [13] is Staphylococcus capitis. In words: Antibacterial activity against Staphylococcus capitis after 18 to 20 hrs by microbroth dilution method. Format: functional. In short, it runs like this:
as §1

The test system of series [14] is Staphylococcus epidermidis. In words: Antibacterial activity against Staphylococcus epidermidis ATCC 12228 after 18 to 20 hrs by microbroth dilution method. Format: functional. In short, it runs like this:
as §1

Series [15] concerns Streptococcus pyogenes. In words: Antibacterial activity against Streptococcus pyogenes ATCC 21547 after 18 to 20 hrs by microbroth dilution method. Format: functional. In short, it runs like this:
as §1

In series [16] the test system is Candida albicans. In words: Antifungal activity against Candida albicans ATCC 10231 after 18 to 20 hrs by microbroth dilution method. Type of series: functional. Put shortly: (§2)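 Yeasts tested by adapted CLSI microbroth dilution in Winge medium. Peptide given in serial 2-fold dilutions (0.75-48 μM, made in 20% ethanol). Incubation 18-20 h at 30 °C, read at A600. MIC taken as the concentration giving complete (100%) growth inhibition.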

For series [17], the system named is Schizosaccharomyces pombe. Put plainly: Antifungal activity against Schizosaccharomyces pombe after 18 to 20 hrs by microbroth dilution method. Format: functional. In short, it runs like this:
as §2

For series [18], the system named is Saccharomyces cerevisiae. Put plainly: Antifungal activity against Saccharomyces cerevisiae after 18 to 20 hrs by microbroth dilution method. Format: functional. Put shortly:
as §2

Series [19] can be described thus: Toxicity in human erythrocytes assessed as hemolysis at 24 uM after 40 mins. Format: cell-based, Erythrocyte. To be noted: read-out: Activity. Put shortly:
(§3)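 Human red blood cells suspended in 0.9% (w/v) NaCl and incubated 40 min at 37 °C with gentle mixing with serial 2-fold peptide dilutions (peptide predissolved in 20% ethanol). Spun 5 min at 900g; supernatant read at 415 nm. Cells lysed in distilled water set the 100% lysis reference.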

Series [20] in a line: Toxicity in human erythrocytes assessed as hemolysis at 12 uM after 40 mins. Format: cell-based, Erythrocyte. To be noted: read-out: Activity. In short, it runs like this: as §3
Series [21] can be described thus: Toxicity in human erythrocytes assessed as hemolysis at 6 uM after 40 mins. Type of series: cell-based, Erythrocyte. To be noted: read-out: Activity. In short, it runs like this:
as §3

The nature of series [22]: Toxicity in human erythrocytes assessed as hemolysis at 3 uM after 40 mins. To be noted: read-out: Activity. Type of series: cell-based, Erythrocyte. In short, it runs like this:
as §3

Series [23] can be described thus: Toxicity in human erythrocytes assessed as hemolysis at 1.5 uM after 40 mins. Type of series: cell-based, Erythrocyte. To be noted: read-out: Activity. In short, it runs like this: as §3

Turning to `CC[C@H](C)[C@H](NC(=O)[C@H](CCCNC(=N)N)NC(=O)CNC(=O)[C@H](CC(C)C)NC(=O)[C@H](Cc1ccccc1)NC(=O)[C@H](CCCNC(=N)N)NC(=O)[C@H](CO)NC(=O)[C@H](Cc1ccccc1)NC(=O)[C@H](Cc1c[nH]c2ccccc12)NC(=O)[C@H](CCC(N)=O)NC(=O)[C@@H](NC(=O)[C@@H](N)Cc1ccccc1)C(C)C)C(=O)N[C@@H](CC(C)C)C(N)=O` (H-FVQWFSRFLGRIL-NH2), the MIC in series [1] is 6 µM (≈ 10 µg/mL); in series [2], 6 µM (≈ 10 µg/mL); in [3] it was 12 µM (≈ 20 µg/mL); in [4], 12 µM (≈ 20 µg/mL); in [5], 48 µM (≈ 80.1 µg/mL); in series [6] it was 12 µM (≈ 20 µg/mL). In addition, the MIC was determined as 24 µM (≈ 40 µg/mL) in series [7]; 48 µM (≈ 80.1 µg/mL) in series [8]; 6 µM (≈ 10 µg/mL) in [9]; 6 µM (≈ 10 µg/mL) in series [10]; 6 µM (≈ 10 µg/mL) in series [11]; 6 µM (≈ 10 µg/mL) in series [12]. Further, the MIC stood at 6 µM (≈ 10 µg/mL) in series [13]; 6 µM (≈ 10 µg/mL) in series [14]; 6 µM (≈ 10 µg/mL) in [15]; 12 µM (≈ 20 µg/mL) in series [16]; 6 µM (≈ 10 µg/mL) in series [17]; 12 µM (≈ 20 µg/mL) in [18]. Besides, the hemolysis at 40 min, 24 µM in series [19] is 98%. The hemolysis at 40 min, 12 µM in series [20] was found to be 90%. Besides, the hemolysis at 40 min, 6 µM in series [21] is 29%. Besides, in series [22], the hemolysis at 40 min, 3 µM stood at 9%. In addition, in series [23], the hemolysis at 40 min, 1.5 µM came out at 4%.
`CC[C@H](C)[C@H](NC(=O)[C@H](CCCNC(=N)N)NC(=O)CNC(=O)[C@H](CC(C)C)NC(=O)[C@H](Cc1ccccc1)NC(=O)[C@H](CCCCN)NC(=O)[C@H](CO)NC(=O)[C@H](Cc1ccccc1)NC(=O)[C@H](Cc1c[nH]c2ccccc12)NC(=O)[C@H](CCCNC(=N)N)NC(=O)[C@@H](NC(=O)[C@@H](N)Cc1ccccc1)C(C)C)C(=O)N[C@@H](CC(C)C)C(N)=O` (H-FVRWFSKFLGRIL-NH2): the MIC in series [1] came out at 6 µM (≈ 10 µg/mL); in series [2] it was 3 µM (≈ 5 µg/mL); in [3], 12 µM (≈ 20 µg/mL); in [4] it was 24 µM (≈ 40 µg/mL); in series [5], 12 µM (≈ 20 µg/mL); in series [6], 6 µM (≈ 10 µg/mL). The MIC in [7] came to 12 µM (≈ 20 µg/mL); in series [8] it was 24 µM (≈ 40 µg/mL); in series [9] it was 3 µM (≈ 5 µg/mL); in series [10], 3 µM (≈ 5 µg/mL); in series [11], 6 µM (≈ 10 µg/mL); in series [12] it was 6 µM (≈ 10 µg/mL). In addition, the MIC in series [13] was 3 µM (≈ 5 µg/mL); in [14], 3 µM (≈ 5 µg/mL); in series [15], 3 µM (≈ 5 µg/mL); in series [16] it was 12 µM (≈ 20 µg/mL); in series [17], 12 µM (≈ 20 µg/mL); in series [18], 24 µM (≈ 40 µg/mL). Also, the hemolysis at 40 min, 24 µM in series [19] worked out at 100%. Also, in series [20], the hemolysis at 40 min, 12 µM was 100%. Moreover, the hemolysis at 40 min, 6 µM in series [21] turned out to be 52%. The hemolysis at 40 min, 3 µM in [22] turned out to be 20%. Moreover, the hemolysis at 40 min, 1.5 µM in [23] was found to be 7%.
For `CC[C@H](C)[C@H](NC(=O)[C@H](CCCNC(=N)N)NC(=O)CNC(=O)[C@H](CC(C)C)NC(=O)[C@H](Cc1ccccc1)NC(=O)[C@H](CCCNC(=N)N)NC(=O)[C@H](CO)NC(=O)[C@H](Cc1ccccc1)NC(=O)[C@H](Cc1c[nH]c2ccccc12)NC(=O)[C@H](CCCNC(=N)N)NC(=O)[C@@H](NC(=O)[C@@H](N)Cc1ccccc1)C(C)C)C(=O)N[C@@H](CC(C)C)C(N)=O` (H-FVRWFSRFLGRIL-NH2), the MIC in series [1] was 6 µM (≈ 10.2 µg/mL); in series [2], 12 µM (≈ 20.4 µg/mL); in [3], 24 µM (≈ 40.7 µg/mL); in series [4] it was 48 µM (≈ 81.4 µg/mL); in series [5] it was 24 µM (≈ 40.7 µg/mL); in series [6], 6 µM (≈ 10.2 µg/mL). Besides, the MIC came to 24 µM (≈ 40.7 µg/mL) in series [7]; 24 µM (≈ 40.7 µg/mL) in [8]; 6 µM (≈ 10.2 µg/mL) in series [9]; 3 µM (≈ 5.09 µg/mL) in series [10]; 6 µM (≈ 10.2 µg/mL) in series [11]; 6 µM (≈ 10.2 µg/mL) in series [12]. The MIC in series [13] was 6 µM (≈ 10.2 µg/mL); in series [14], 6 µM (≈ 10.2 µg/mL); in [15], 3 µM (≈ 5.09 µg/mL); in series [16], 24 µM (≈ 40.7 µg/mL); in series [17], 12 µM (≈ 20.4 µg/mL); in series [18] it was 24 µM (≈ 40.7 µg/mL). The hemolysis at 40 min, 24 µM in [19] was determined as 100%. For the same compound, the hemolysis at 40 min, 12 µM in series [20] is 92%. For the same compound, the hemolysis at 40 min, 6 µM in series [21] turned out to be 43%. Also, the hemolysis at 40 min, 3 µM in [22] is 14%. Besides, the hemolysis at 40 min, 1.5 µM in [23] stood at 6%.

The term MIC denotes the lowest concentration that inhibits growth of the organism. Read a low MIC as a more susceptible organism.
